The target in test [1] is Tyrosine-protein kinase BTK (Homo sapiens) (UniProt Q06187). The test is described as follows: Inhibition of BTK (unknown origin) at 1 uM relative to control. The method in brief:
(§1)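 Single-point screen of each compound against a panel of 59 protein kinases, at 1 or 10 μM. The panel data are also summarised as a rescaled geometric mean selectivity score.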

Test [2] has as its target CDK2/Cyclin A2 (Homo sapiens) (UniProt P24941+P20248). The test is described as follows: Inhibition of CDK2/cyclinA (unknown origin) at 1 uM relative to control. The format is protein-complex assay. The essentials:
as §1

The target in test [3] is Casein kinase I (Homo sapiens) (UniProt Q9HCP0+P78368+P48730+P49674+P48729). The experiment in a line: Inhibition of CK1 (unknown origin) at 1 uM relative to control. The format is protein assay. The essentials:
as §1

Test [4] concerns the target Tyrosine-protein kinase CSK (Homo sapiens) (UniProt P41240). The experiment in a line: Inhibition of CSK (unknown origin) at 1 uM relative to control. The method in brief:
as §1

Test [5] addresses T1, Eukaryotic elongation factor 2 kinase (Homo sapiens) (UniProt O00418).
T1 sequence (whole entry): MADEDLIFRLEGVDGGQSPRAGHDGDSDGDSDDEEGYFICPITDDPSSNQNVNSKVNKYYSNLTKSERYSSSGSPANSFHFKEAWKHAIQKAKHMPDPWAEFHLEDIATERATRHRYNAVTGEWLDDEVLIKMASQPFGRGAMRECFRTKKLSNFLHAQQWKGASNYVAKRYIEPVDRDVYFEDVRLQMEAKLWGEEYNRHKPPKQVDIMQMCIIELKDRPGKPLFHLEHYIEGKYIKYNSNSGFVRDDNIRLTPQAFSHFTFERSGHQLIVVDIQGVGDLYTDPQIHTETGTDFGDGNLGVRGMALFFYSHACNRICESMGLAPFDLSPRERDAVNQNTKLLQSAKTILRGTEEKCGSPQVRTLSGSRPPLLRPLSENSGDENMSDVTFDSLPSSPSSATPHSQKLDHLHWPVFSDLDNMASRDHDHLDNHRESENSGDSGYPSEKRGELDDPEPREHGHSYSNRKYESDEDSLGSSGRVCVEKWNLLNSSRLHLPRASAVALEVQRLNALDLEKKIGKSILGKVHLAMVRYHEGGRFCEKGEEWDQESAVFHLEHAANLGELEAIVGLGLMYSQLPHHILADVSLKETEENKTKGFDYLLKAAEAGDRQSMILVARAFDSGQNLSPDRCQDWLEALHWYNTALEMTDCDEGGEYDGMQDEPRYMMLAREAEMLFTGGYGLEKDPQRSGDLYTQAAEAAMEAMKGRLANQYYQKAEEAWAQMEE
The experiment in a line: Inhibition of EF2K (unknown origin) at 1 uM relative to control. The method in brief:
as §1

The target in test [6] is Glycogen synthase kinase-3 beta (Homo sapiens) (UniProt P49841). The test is described as follows: Inhibition of GSK3b (unknown origin) at 1 uM relative to control. The essentials:
as §1

In test [7] the target is MAP kinase-interacting serine/threonine-protein kinase 2 (Homo sapiens) (UniProt Q9HBH9). The experiment in a line: Inhibition of MNK2 (unknown origin) at 1 uM relative to control. The essentials: (§2)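 Single-concentration screen of each compound against a 59-protein-kinase panel, run at 10 µM or 1 µM. Activity relative to control is shown as a heat map across the panel.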

The target in test [8] is T2, Serine/threonine-protein kinase 3 (Homo sapiens) (UniProt Q13188).
T2 sequence (whole entry): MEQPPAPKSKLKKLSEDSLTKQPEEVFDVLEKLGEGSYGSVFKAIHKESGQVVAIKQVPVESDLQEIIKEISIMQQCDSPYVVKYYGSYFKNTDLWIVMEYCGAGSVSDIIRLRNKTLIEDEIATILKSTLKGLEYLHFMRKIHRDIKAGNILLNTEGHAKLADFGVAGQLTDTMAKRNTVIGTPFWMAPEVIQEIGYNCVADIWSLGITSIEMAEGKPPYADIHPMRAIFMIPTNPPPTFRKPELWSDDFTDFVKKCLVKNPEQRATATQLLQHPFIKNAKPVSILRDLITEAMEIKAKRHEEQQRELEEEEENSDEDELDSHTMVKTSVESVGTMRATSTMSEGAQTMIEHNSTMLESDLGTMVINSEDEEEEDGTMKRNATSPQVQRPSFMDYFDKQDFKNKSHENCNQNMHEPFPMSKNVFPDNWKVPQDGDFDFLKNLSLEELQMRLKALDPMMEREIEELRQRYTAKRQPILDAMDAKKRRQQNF
The experiment in a line: Inhibition of MST2 (unknown origin) at 1 uM relative to control. The method in brief: as §2

In test [9] the target is Serine/threonine-protein kinase 26 (Homo sapiens) (UniProt Q9P289). The test is described as follows: Inhibition of MST4 (unknown origin) at 1 uM relative to control. The essentials:
as §2

In test [10] the target is T3, Serine/threonine-protein kinase Nek2 (Homo sapiens) (UniProt P51955).
T3 sequence (whole entry): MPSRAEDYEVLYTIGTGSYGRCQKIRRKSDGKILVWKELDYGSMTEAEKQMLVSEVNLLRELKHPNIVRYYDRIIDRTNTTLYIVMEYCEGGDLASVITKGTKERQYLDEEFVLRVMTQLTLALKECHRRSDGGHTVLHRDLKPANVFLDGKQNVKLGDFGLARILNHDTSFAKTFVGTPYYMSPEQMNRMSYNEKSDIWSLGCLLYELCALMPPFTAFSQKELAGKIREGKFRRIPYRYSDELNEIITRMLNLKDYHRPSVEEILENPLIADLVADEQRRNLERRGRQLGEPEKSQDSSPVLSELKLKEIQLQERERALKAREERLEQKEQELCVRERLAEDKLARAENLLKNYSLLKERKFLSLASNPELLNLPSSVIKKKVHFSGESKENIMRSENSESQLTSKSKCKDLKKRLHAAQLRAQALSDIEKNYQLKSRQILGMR
The test is described as follows: Inhibition of NEK2a (unknown origin) at 1 uM relative to control. The essentials:
as §2

Test [11] addresses Mitogen-activated protein kinase 14 (Homo sapiens) (UniProt Q16539). The experiment in a line: Inhibition of p38a MAPK (unknown origin) at 1 uM relative to control. The essentials:
(§3)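 Single-concentration screen across a panel of 59 protein kinases, with each compound tested at one fixed concentration. The read-out is residual kinase activity relative to control. Panel results are also condensed into a rescaled geometric mean (RGM) selectivity score.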

For test [12], the target named is Phosphorylase kinase (Homo sapiens) (UniProt P15735+P46020+P46019+Q93100+Q16816). The test is described as follows: Inhibition of PHK (unknown origin) at 1 uM relative to control. The class given is protein-complex assay. The essentials: as §2
Test [13] addresses Serine/threonine-protein kinase pim-1 (Homo sapiens) (UniProt P11309). The test is described as follows: Inhibition of PIM1 (unknown origin) at 1 uM relative to control. The essentials:
as §2

Test [14] is filed under the species Homo sapiens. The test is described as follows: Inhibition of PKA (unknown origin) at 1 uM relative to control. The essentials: as §2
Test [15] concerns the target Protein kinase C alpha type (Homo sapiens) (UniProt P17252). The test is described as follows: Inhibition of PKCa (unknown origin) at 1 uM relative to control. The essentials:
as §2

Test [16] deals with Ribosomal protein S6 kinase alpha-1 (Homo sapiens) (UniProt Q15418). The test is described as follows: Inhibition of RSK1 (unknown origin) at 1 uM relative to control. The method in brief: as §2
In test [17] the target is Tyrosine-protein kinase SYK (Homo sapiens) (UniProt P43405). The test is described as follows: Inhibition of SYK (unknown origin) at 1 uM relative to control. The essentials: as §3
The species named for test [18] is Homo sapiens. The test is described as follows: Inhibition of VEGFR (unknown origin) at 1 uM relative to control. The method in brief: as §3

Chain of Tyrosine-protein kinase CSK (Homo sapiens) (P41240 2-450 limits assumed): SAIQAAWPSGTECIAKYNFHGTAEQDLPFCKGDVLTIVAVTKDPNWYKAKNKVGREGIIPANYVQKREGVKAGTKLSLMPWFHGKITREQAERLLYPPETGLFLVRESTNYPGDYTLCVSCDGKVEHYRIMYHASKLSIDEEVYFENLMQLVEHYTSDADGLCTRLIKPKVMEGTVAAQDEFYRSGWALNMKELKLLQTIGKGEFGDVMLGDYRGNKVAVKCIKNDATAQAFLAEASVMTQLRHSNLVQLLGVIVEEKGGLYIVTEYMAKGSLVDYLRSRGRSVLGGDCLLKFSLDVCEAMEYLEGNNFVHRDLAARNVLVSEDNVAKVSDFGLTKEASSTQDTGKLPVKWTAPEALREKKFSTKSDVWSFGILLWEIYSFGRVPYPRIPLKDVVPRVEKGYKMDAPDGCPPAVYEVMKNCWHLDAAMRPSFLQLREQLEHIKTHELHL
Chain of Mitogen-activated protein kinase 14 (Homo sapiens) (Q16539 whole entry): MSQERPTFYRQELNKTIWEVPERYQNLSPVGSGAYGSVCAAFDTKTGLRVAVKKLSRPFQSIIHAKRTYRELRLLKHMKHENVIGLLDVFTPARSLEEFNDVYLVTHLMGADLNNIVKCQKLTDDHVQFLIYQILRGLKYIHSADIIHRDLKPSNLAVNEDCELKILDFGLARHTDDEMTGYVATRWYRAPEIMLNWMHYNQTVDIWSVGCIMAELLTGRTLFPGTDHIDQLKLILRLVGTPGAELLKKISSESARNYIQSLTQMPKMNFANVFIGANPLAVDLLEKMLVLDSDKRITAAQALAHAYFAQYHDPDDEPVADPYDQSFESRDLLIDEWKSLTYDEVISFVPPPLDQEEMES
Chain of Serine/threonine-protein kinase 26 (Homo sapiens) (Q9P289 2-416 limits assumed): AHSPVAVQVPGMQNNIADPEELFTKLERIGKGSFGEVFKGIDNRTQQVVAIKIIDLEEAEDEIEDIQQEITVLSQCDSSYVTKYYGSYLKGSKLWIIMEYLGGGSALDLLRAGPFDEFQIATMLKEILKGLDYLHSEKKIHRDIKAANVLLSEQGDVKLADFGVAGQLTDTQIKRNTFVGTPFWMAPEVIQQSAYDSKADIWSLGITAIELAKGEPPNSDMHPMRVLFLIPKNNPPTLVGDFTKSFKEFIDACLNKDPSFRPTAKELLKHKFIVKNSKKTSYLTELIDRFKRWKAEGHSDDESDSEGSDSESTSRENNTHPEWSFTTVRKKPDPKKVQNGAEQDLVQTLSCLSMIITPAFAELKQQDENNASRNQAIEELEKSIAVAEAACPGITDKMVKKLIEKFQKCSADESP
Chain of Tyrosine-protein kinase BTK (Homo sapiens) (Q06187 whole entry): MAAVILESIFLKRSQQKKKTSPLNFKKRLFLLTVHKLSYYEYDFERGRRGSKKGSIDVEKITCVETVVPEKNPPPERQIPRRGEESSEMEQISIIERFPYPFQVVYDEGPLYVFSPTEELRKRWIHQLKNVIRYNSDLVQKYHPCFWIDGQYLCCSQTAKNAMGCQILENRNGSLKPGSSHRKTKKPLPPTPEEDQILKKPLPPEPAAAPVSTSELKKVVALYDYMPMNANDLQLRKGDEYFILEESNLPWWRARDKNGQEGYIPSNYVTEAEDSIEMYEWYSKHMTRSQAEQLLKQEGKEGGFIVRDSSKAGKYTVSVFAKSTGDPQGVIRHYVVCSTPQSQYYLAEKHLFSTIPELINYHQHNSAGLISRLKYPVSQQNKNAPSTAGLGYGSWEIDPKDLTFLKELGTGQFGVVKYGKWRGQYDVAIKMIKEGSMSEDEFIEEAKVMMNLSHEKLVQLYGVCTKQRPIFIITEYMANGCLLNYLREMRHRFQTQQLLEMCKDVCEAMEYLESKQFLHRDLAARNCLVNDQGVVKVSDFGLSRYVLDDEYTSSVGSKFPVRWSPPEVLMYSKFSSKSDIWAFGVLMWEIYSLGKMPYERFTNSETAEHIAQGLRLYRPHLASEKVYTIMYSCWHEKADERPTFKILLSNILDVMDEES
Chain of Serine/threonine-protein kinase pim-1 (Homo sapiens) (P11309 whole entry, looked up): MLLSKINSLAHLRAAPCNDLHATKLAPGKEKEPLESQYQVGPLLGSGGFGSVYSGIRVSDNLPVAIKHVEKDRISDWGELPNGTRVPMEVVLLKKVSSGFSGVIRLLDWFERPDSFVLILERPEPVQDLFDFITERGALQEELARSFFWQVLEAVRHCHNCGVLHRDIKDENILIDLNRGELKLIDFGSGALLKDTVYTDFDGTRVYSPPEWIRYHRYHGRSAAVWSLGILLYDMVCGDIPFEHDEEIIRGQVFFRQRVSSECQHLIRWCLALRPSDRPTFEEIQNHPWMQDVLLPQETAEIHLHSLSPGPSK
Chain of Glycogen synthase kinase-3 beta (Homo sapiens) (P49841 whole entry, looked up): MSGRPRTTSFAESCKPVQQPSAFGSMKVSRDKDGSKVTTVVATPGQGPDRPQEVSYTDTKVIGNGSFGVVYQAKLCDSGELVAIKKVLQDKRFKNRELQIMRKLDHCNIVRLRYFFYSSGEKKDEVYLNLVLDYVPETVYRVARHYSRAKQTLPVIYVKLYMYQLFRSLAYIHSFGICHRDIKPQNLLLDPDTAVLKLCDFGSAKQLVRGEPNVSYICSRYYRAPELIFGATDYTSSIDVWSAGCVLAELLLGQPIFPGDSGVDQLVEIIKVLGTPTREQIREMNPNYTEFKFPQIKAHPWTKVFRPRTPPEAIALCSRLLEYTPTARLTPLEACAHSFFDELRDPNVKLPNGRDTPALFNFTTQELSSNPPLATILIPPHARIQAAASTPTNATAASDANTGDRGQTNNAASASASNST
Chain of Ribosomal protein S6 kinase alpha-1 (Homo sapiens) (Q15418 whole entry): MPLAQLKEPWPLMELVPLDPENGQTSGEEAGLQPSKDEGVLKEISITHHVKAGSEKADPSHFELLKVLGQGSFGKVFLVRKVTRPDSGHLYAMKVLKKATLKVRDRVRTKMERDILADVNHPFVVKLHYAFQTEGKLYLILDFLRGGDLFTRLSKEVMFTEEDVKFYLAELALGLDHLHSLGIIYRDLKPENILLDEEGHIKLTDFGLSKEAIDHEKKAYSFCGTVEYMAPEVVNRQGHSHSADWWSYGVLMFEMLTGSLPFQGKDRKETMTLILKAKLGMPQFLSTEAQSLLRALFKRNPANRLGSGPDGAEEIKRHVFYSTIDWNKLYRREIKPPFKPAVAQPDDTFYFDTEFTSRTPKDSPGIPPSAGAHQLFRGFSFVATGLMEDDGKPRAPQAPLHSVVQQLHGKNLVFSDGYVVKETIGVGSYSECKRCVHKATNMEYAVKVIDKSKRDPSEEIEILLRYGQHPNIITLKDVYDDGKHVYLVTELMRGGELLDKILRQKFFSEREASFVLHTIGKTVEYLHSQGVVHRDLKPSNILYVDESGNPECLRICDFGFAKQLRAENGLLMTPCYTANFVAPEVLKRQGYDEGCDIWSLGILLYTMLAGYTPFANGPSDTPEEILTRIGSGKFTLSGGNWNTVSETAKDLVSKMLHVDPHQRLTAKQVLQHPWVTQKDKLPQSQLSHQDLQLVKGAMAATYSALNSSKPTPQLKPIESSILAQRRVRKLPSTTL
Chain of MAP kinase-interacting serine/threonine-protein kinase 2 (Homo sapiens) (Q9HBH9 whole entry, looked up): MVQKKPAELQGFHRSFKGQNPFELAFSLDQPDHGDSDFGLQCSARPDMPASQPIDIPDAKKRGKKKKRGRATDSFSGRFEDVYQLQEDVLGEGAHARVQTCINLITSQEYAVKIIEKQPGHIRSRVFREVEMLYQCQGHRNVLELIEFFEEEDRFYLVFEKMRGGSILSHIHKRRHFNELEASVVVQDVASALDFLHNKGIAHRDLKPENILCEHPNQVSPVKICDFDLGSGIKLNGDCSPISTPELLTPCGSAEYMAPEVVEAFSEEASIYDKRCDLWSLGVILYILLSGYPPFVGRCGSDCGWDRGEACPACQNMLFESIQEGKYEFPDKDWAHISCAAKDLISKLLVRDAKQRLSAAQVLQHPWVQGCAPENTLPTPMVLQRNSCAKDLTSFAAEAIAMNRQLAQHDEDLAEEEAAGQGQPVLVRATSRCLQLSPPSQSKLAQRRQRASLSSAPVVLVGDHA

`c1cc(-c2n[nH]c3ccnc(OC4CCOCC4)c23)cc(N2CCOCC2)n1`: the inhibition (in general, how much of the control response was suppressed) in test [1] turned out to be 51%; in test [2], 23%; in test [3] it was 0%; in test [4], 0%; in [5], 9%; in [6], 36%. For the same compound, the inhibition in test [7] was determined as 13%; in test [8] it was 7%; in test [9] it was 3%; in test [10], 0%; in test [11] it was 0%; in test [12], 15%. Further, the inhibition was 34% in test [13]; 26% in the test filed under Homo sapiens [14]; 0% in test [15]; 3% in [16]; 0% in test [17]; 2% in the test filed under Homo sapiens [18].

For `CC(C)n1cc(-c2n[nH]c3ccnc(OC4CCOCC4)c23)cn1`, the inhibition in test [1] came out at 39%; in [2], 66%; in test [3], 0%; in test [4] it was 0%; in [5] it was 0%; in [6] it was 90%. Also, the inhibition stood at 5% in test [7]; 40% in test [8]; 47% in test [9]; 8% in test [10]; 0% in test [11]; 41% in [12]. Moreover, the inhibition in test [13] was determined as 77%; in the test listed under Homo sapiens [14], 11%; in test [15], 0%; in [16], 62%; in test [17], 0%; in the test filed under Homo sapiens [18] it was 59%.

The values are drawn from ChEMBL document CHEMBL4330096, “Discovery of potent and selective 5-azaindazole inhibitors of leucine-rich repeat kinase 2 (LRRK2) - Part 1” (Bioorg Med Chem Lett, 2019).
